A short description of data set [1]: Selectivity index, ratio of CC50 for mock-infected human MT4 cells to EC50 for HIV1 RES056 expressing reverse transcriptase K103N + Y181C double mutant. The settings on record: read-out: Ratio CC50/EC50. In kind it is toxicity, cell-based.
The subject of data set [2] is Human immunodeficiency virus 1. In words: Antiviral activity against HIV1 3B infected in human MT4 cells assessed as reduction in virus-induced cytopathic effect after 5 days by MTT assay. In kind it is functional, organism-based. The following applies: Human immunodeficiency virus 1, 3B, MT4, 120 h. The essentials:
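MT-4 cells at 6 × 10⁵ cells/mL infected with HIV-1 IIIB stock at 100-300 CCID50. Test compounds added as serial five-fold dilutions in triplicate wells. Viability of infected cells read spectrophotometrically by MTT 5 days after infection. Values are the mean ± SD of at least two parallel tests.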
(In general: Protection from cytopathic effect is a common read-out in antiviral testing.)

Data set [3] concerns Human immunodeficiency virus 1. In words: Antiviral activity against HIV1 RES056 expressing reverse transcriptase K103N + Y181C double mutant infected in human MT4 cells assessed as reduction in virus-induced cytopathic effect after 5 days by MTT assay. Type of data set: functional, organism-based. The following applies: Human immunodeficiency virus 1, RES056, MT4, 120 h. The essentials: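 MT-4 cells resuspended at 6 × 10⁵ cells/mL, infected with HIV-1 RES056 stock at 100–300 CCID50, compound in serial five-fold dilutions in triplicate wells alongside mock-infected wells. Viability read by MTT after 5 days.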

Data set [4] is described as follows: Selectivity index, ratio of CC50 for mock-infected human MT4 cells to EC50 for HIV1 3B infected in human MT4 cells. In kind it is toxicity, cell-based. The settings on record: mock-infected MT4 cells and MT4 cells infected with HIV1 3B, read-out: Ratio CC50/EC50.
A short description of data set [5]: Lipophilicity, log P of the compound at pH 7.0 by HPLC method. The settings on record: buffer. In kind it is physicochemical. The essentials:
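Log P measured at pH 7 by HPLC, in duplicate.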

Data set [6] concerns the target Human immunodeficiency virus type 1 reverse transcriptase (Human immunodeficiency virus 1, UniProt Q72547). The data set can be described thus: Inhibition of HIV1 reverse transcriptase assessed as reduction in biotin-labeled dUTP incorporation into DNA after 1 hr using poly(A) x oligo(dT)15 template/primer hybrid, digoxigenin and biotin-labeled nucleotides. A digest of the protocol:
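Recombinant HIV-1 RT, colorimetric ELISA kit. Poly(A)·oligo(dT)15 template/primer with biotin- and DIG-labelled dNTPs in lysis buffer ± inhibitor, 1 h at 37 °C. Serial five-fold dilutions tested. IC50 is the concentration halving labelled dUTP incorporation.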

A short description of data set [7]: Solubility in water at pH 7.0 after 2 hrs by HPLC-UV method. Type of data set: physicochemical. A digest of the protocol: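 DMSO stock spiked into purified water to 1% final DMSO. Shaken 2 h at 3000 rpm at room temperature, left 1 h, then filtered through a 0.22 membrane. Filtrate quantified by HPLC-UV on a C18 column (150 × 4.6 mm) with MeOH/water 85/15 at 1.0 mL/min. Measured at pH 7, in duplicate.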

The structures appear in SMILES notation. Values after ≈ are worked out from the molar mass of the structure shown. Structures can show the parent of a compound that is named as a salt.

What is called EC50 is the midpoint of the concentration-response curve. On to `Cc1cc(C)c(Oc2cc(NC3CCN(CC4CCCCC4)CC3)nc3ncnn23)c(C)c1`, for which the selectivity ratio was less than 1 in data set [1] and 50 in data set [4]. Further, the EC50 was 245 nM in data set [2] and more than 13000 nM in data set [3].

As for `Cc1cc(C)c(Oc2cc(NC3CCN(Cc4ccncc4)CC3)nc3ncnn23)c(C)c1`, the selectivity ratio stood at 7 in data set [1] and 2650 in data set [4]. In addition, the EC50 was 17 nM in data set [2] and 6400 nM in data set [3].

In the case of `Cc1cc(C)c(Oc2cc(NC3CCN(Cc4ccccc4)CC3)nc3ncnn23)c(C)c1`, the selectivity ratio in data set [1] is less than 1; in data set [4] it was 708. In addition, the 50% effective concentration (EC50) was 36 nM in data set [2] and more than 25000 nM in data set [3].

One may read the logP as a log measure of how a compound divides between an organic and an aqueous phase. The low end stands for a more hydrophilic compound, the high end for a more lipophilic compound. The IC50 is the midpoint of a concentration-inhibition curve. One may read the solubility as the dissolved amount per volume that the medium holds. Read a high solubility as much dissolved substance. In data set [5], `Cc1cc(C)c(Oc2cc(NC3CCN(Cc4ccc(S(C)(=O)=O)cc4)CC3)nc3ncnn23)c(C)c1` showed a logP of 1.91. For the same molecule, the selectivity ratio in data set [1] amounted to 2; in data set [4], 2550. Besides, the EC50 in data set [2] came to 8.1 nM; in data set [3], 13000 nM. Besides, the IC50 in data set [6] came out at 500 nM. In data set [7], this molecule showed a solubility at 2 h of 10.3 µg/mL (≈ 19.8 µM).

Regarding `Cc1cc(C)c(Oc2cc(NC3CCN(Cc4ccc(S(N)(=O)=O)cc4)CC3)nc3ncnn23)c(C)c1`, the results for the selectivity ratio in data set [1] and in data set [4] were 2 and 1890, respectively. Moreover, the EC50 in data set [2] amounted to 27 nM; in data set [3], 22000 nM.

`COC(=O)c1ccc(CN2CCC(Nc3cc(Oc4c(C)cc(C)cc4C)n4ncnc4n3)CC2)cc1`: the selectivity ratio is less than 1 in data set [1] and 686 in data set [4]. For the same molecule, the figures for the EC50 in data set [2] and in data set [3] were 15 nM and more than 10000 nM, respectively.

For the molecule `Cc1cc(C)c(Oc2cc(NC3CCN(Cc4ccc([N+](=O)[O-])cc4)CC3)nc3ncnn23)c(C)c1`, the selectivity ratio in data set [1] is less than 1; in data set [4], 522. Besides, the EC50 in data set [2] was 35 nM; in data set [3], more than 18000 nM.

With `Cc1cc(C)c(Oc2cc(NC3CCN(Cc4ccc(C(N)=O)cc4)CC3)nc3ncnn23)c(C)c1`, the selectivity ratio in data set [1] was less than 1; in data set [4] it was 1180. Besides, the EC50 is 21 nM in data set [2] and more than 24000 nM in data set [3].

Take `CC(=O)c1ccc(CN2CCC(Nc3cc(Oc4c(C)cc(C)cc4C)n4ncnc4n3)CC2)cc1`: the selectivity ratio in data set [1] was less than 1; in data set [4], 2060. Also, the EC50 is 8.7 nM in data set [2] and more than 18000 nM in data set [3].

For the molecule `Cc1cc(C)c(Oc2cc(NC3CCN(Cc4ccc(Br)cc4)CC3)nc3ncnn23)c(C)c1`, the selectivity ratio in data set [1] was less than 1; in data set [4] it was 320. Moreover, the EC50 in data set [2] was 92 nM; in data set [3], more than 30000 nM.

On to `Cc1cc(C)c(Oc2cc(NC3CCN(Cc4cccc(Cl)c4)CC3)nc3ncnn23)c(C)c1`, for which the selectivity ratio in data set [1] is less than 1; in data set [4] it was 1640. Also, the EC50 in data set [2] is 12 nM; in data set [3] it was more than 20000 nM.

On to `Cc1cc(C)c(Oc2cc(NC3CCN(Cc4ccc(C#N)cc4)CC3)nc3ncnn23)c(C)c1`, for which the selectivity ratio is less than 1 in data set [1] and 689 in data set [4]. For the same molecule, the results for the EC50 in data set [2] and in data set [3] were 20 nM and more than 14000 nM, respectively.

Take `Cc1cc(C)c(Oc2cc(NC3CCN(Cc4cccc(C#N)c4)CC3)nc3ncnn23)c(C)c1`: the selectivity ratio in data set [1] is less than 1; in data set [4], 1320. The EC50 in data set [2] is 19 nM; in data set [3] it was more than 25000 nM.

For the molecule `Cc1cc(C)c(Oc2cc(NC3CCN(Cc4ccccc4C#N)CC3)nc3ncnn23)c(C)c1`, the figures for the selectivity ratio in data set [1] and in data set [4] were less than 1 and 356, respectively. Besides, the 50% effective concentration (EC50) in data set [2] was 77 nM; in data set [3], more than 27000 nM.

As to `Cc1cc(C)c(Oc2cc(NC3CCN(Cc4ccc(F)cc4)CC3)nc3ncnn23)c(C)c1`, the selectivity ratio is less than 1 in data set [1] and 424 in data set [4]. Besides, the EC50 in data set [2] was 56 nM; in data set [3], more than 24000 nM.

With `Cc1cc(C)c(Oc2cc(NC3CCN(Cc4cccc(F)c4)CC3)nc3ncnn23)c(C)c1`, the selectivity ratio in data set [1] was not above 1; in data set [4] it was not below 238. For the same molecule, the EC50 in data set [2] was 104 nM; in data set [3], not below 39000 nM.

Take `Cc1cc(C)c(Oc2cc(NC3CCN(Cc4ccccc4F)CC3)nc3ncnn23)c(C)c1`: the selectivity ratio is less than 1 in data set [1] and 520 in data set [4]. Besides, the EC50 in data set [2] was 48 nM; in data set [3], more than 25000 nM.

Regarding `Cc1ccc(CN2CCC(Nc3cc(Oc4c(C)cc(C)cc4C)n4ncnc4n3)CC2)cc1`, the selectivity ratio in data set [1] was less than 1; in data set [4] it was 679. For the same molecule, the EC50 in data set [2] is 72 nM; in data set [3], more than 49000 nM.

With `Cc1cc(C)c(Oc2cc(NC3CCN(Cc4ccccc4C)CC3)nc3ncnn23)c(C)c1`, the selectivity ratio in data set [1] is less than 1; in data set [4], 590. The values for the EC50 in data set [2] and in data set [3] were 42 nM and more than 24000 nM, respectively.

For the molecule `Cc1cc(C)c(Oc2cc(NC3CCN(Cc4ccc(F)cc4F)CC3)nc3ncnn23)c(C)c1`, the selectivity ratio was less than 1 in data set [1] and 255 in data set [4]. Besides, the EC50 is 90 nM in data set [2] and more than 23000 nM in data set [3].

For `Cc1cc(C)c(Oc2cc(NC3CCN(Cc4ccc(F)c(F)c4)CC3)nc3ncnn23)c(C)c1`, the results for the selectivity ratio in data set [1] and in data set [4] were less than 1 and 346, respectively. Moreover, the EC50 in data set [2] was 67 nM; in data set [3] it was more than 23000 nM.

With `Cc1cc(C)c(Oc2cc(NC3CCN(Cc4cc(F)ccc4F)CC3)nc3ncnn23)c(C)c1`, the selectivity ratio in data set [1] was less than 1; in data set [4], 243. Further, the concentration giving a half-maximal response (EC50) in data set [2] is 98 nM; in data set [3] it was more than 24000 nM.

Regarding `Cc1cc(C)c(Oc2cc(NC3CCN(Cc4c(F)cccc4F)CC3)nc3ncnn23)c(C)c1`, the selectivity ratio in data set [1] was less than 1; in data set [4], 57. Moreover, the EC50 in data set [2] is 439 nM; in data set [3], more than 25000 nM.

Take `COC(=O)c1ccc(NC(=O)CN2CCC(Nc3cc(Oc4c(C)cc(C)cc4C)n4ncnc4n3)CC2)c(Cl)c1`: the results for the selectivity ratio in data set [1] and in data set [4] were less than 1 and 315, respectively. In addition, the EC50 in data set [2] was 277 nM; in data set [3] it was more than 86000 nM.

For `Cc1cc(C)c(Oc2cc(NC3CCN(CC(=O)Nc4ccc(C(=O)O)cc4Br)CC3)nc3ncnn23)c(C)c1`, the selectivity ratio in data set [1] was less than 1; in data set [4], 39. Moreover, the EC50 in data set [2] was 2280 nM; in data set [3], more than 89000 nM.

In the case of `CC(C)Nc1cccnc1N1CCN(C(=O)c2cc3cc(NS(C)(=O)=O)ccc3[nH]2)CC1` [DELAVIRDINE MESYLATE], the selectivity ratio in data set [1] was 1; in data set [4] it was more than 67. The EC50 in data set [2] is 540 nM; in data set [3] it was more than 36000 nM.

Turning to `O=c1[nH]cnc2c1ncn2[C@H]1CC[C@@H](CO)O1` [DIDANOSINE], the selectivity ratio in data set [4] was more than 9.

Consider `O=C1Nc2ccc(Cl)cc2[C@@](C#CC2CC2)(C(F)(F)F)O1` [EFAVIRENZ], for which the EC50 in data set [2] was 6.3 nM.

Take `Cc1cc(C#N)cc(C)c1Oc1nc(Nc2ccc(C#N)cc2)nc(N)c1Br` [ETRAVIRINE]: the logP in data set [5] is more than 5. Moreover, the concentration for a half-maximal effect (EC50) in data set [2] was found to be 1.8 nM. Besides, in data set [7], the solubility at 2 h is less than 1 µg/mL.

In the case of `Nc1ccn([C@@H]2CS[C@H](CO)O2)c(=O)n1` [LAMIVUDINE], the selectivity ratio in data set [4] was more than 39.

On to `Cc1ccnc2c1NC(=O)c1cccnc1N2C1CC1` [NEVIRAPINE], for which the EC50 in data set [3] was not below 7600 nM.

Consider `Cc1cn([C@H]2C[C@H](N=[N+]=[N-])[C@@H](CO)O2)c(=O)[nH]c1=O` [ZIDOVUDINE], for which the EC50 in data set [3] amounted to 10 nM.
